In ChEMBL document CHEMBL5247575 (J Med Chem, 2018):

Each compound was assayed on Escherichia coli (assay: Synergistic antibacterial activity against Escherichia coli DH10B transfected with pBC SK (-) PDC-3 assessed as meropenem MIC at 4 ug/ml by broth microdilution method). Conditions: dose 4 µg/ml.
Assay type: functional
Summary of the method: (§1)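 Broth microdilution per CLSI guidelines, using custom frozen panels. […] Each partner drug was also tested alone. MICs were run in triplicate and the modal value is reported.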
Work on O.O=C(NC1CCNCC1)[C@@H]1CC[C@@H]2CN1C(=O)N2OS(=O)(=O)O [RELEBACTAM] yielded an MIC of no more than 0.12 µg/mL.

These compounds were tested on Acinetobacter baumannii (assay: Synergistic antibacterial activity against Acinetobacter baumannii PR476 producing OXA-24/40 assessed as cefepime MIC at 4 ug/ml by broth microdilution method). Conditions: dose 4 µg/ml.
Assay type: functional
For O.O=C(NC1CCNCC1)[C@@H]1CC[C@@H]2CN1C(=O)N2OS(=O)(=O)O [RELEBACTAM], the MIC was 2 µg/mL.

The compounds below were run on Klebsiella pneumoniae (assay: Synergistic antibacterial activity against Klebsiella pneumoniae jefferson 1773 producing OXA-181 assessed as meropenem MIC at 4 ug/ml by broth microdilution method). Conditions: dose 4 µg/ml.
Assay type: functional
In the case of O.O=C(NC1CCNCC1)[C@@H]1CC[C@@H]2CN1C(=O)N2OS(=O)(=O)O [RELEBACTAM], the MIC is reported as 16 µg/mL.

These compounds were tested on Klebsiella pneumoniae (assay: Synergistic antibacterial activity against Klebsiella pneumoniae 761/1723 producing KPC-3 assessed as meropenem MIC at 4 ug/ml by broth microdilution method). Conditions: dose 4 µg/ml.
Assay type: functional
Work on O.O=C(NC1CCNCC1)[C@@H]1CC[C@@H]2CN1C(=O)N2OS(=O)(=O)O [RELEBACTAM] yielded an MIC of no more than 0.12 µg/mL.

These compounds were tested on Klebsiella pneumoniae (assay: Synergistic antibacterial activity against Klebsiella pneumoniae jefferson 1775 producing OXA-48 assessed as cefepime MIC at 4 ug/ml by broth microdilution method). Conditions: dose 4 µg/ml.
Assay type: functional
For O.O=C(NC1CCNCC1)[C@@H]1CC[C@@H]2CN1C(=O)N2OS(=O)(=O)O [RELEBACTAM], the MIC was 0.25 µg/mL.

Each compound was assayed on Acinetobacter baumannii (assay: Synergistic antibacterial activity against Acinetobacter baumannii PR359 producing OXA-23 assessed as cefepime MIC at 4 ug/ml by broth microdilution method). Conditions: dose 4 µg/ml.
Assay type: functional
Work on O.O=C(NC1CCNCC1)[C@@H]1CC[C@@H]2CN1C(=O)N2OS(=O)(=O)O [RELEBACTAM] yielded an MIC of 16 µg/mL.

The compounds below were run on Acinetobacter baumannii (assay: Synergistic antibacterial activity against ADC deleted Acinetobacter baumannii assessed as meropenem MIC at 4 ug/ml by broth microdilution method). Conditions: dose 4 µg/ml.
Assay type: functional
O.O=C(NC1CCNCC1)[C@@H]1CC[C@@H]2CN1C(=O)N2OS(=O)(=O)O [RELEBACTAM] gave an MIC of no more than 0.12 µg/mL.

Each compound was assayed on Bacteria (assay: Inhibition of bacteria PDC-3 assessed as second order rate constant K2/K using nitrocefin as substrate). Conditions: not given.
With O.O=C(NC1CCNCC1)[C@@H]1CC[C@@H]2CN1C(=O)N2OS(=O)(=O)O [RELEBACTAM] the K was 4.6 10^4/M/s.

These compounds were tested on Acinetobacter baumannii (assay: Synergistic antibacterial activity against Acinetobacter baumannii PR323 producing OXA-24/40 assessed as cefepime MIC at 4 ug/ml by broth microdilution method). Conditions: dose 4 µg/ml.
Assay type: functional
In the case of O.O=C(NC1CCNCC1)[C@@H]1CC[C@@H]2CN1C(=O)N2OS(=O)(=O)O [RELEBACTAM], the MIC is reported as greater than 16 µg/mL.

These compounds were tested on Klebsiella pneumoniae (assay: Synergistic antibacterial activity against Klebsiella pneumoniae CAV 1543 producing OXA-48 assessed as cefepime MIC at 4 ug/ml by broth microdilution method). Conditions: dose 4 µg/ml.
Assay type: functional
Work on O.O=C(NC1CCNCC1)[C@@H]1CC[C@@H]2CN1C(=O)N2OS(=O)(=O)O [RELEBACTAM] yielded an MIC of 2 µg/mL.

What follows are compounds tested on Pseudomonas aeruginosa (assay: Synergistic antibacterial activity against Pseudomonas aeruginosa CL232 assessed as meropenem MIC at 4 ug/ml by broth microdilution method). Conditions: dose 4 µg/ml.
Assay type: functional
O.O=C(NC1CCNCC1)[C@@H]1CC[C@@H]2CN1C(=O)N2OS(=O)(=O)O [RELEBACTAM] gave an MIC greater than 16 µg/mL.

What follows are compounds tested on Acinetobacter baumannii (assay: Synergistic antibacterial activity against ADC deleted Acinetobacter baumannii transfected with pWH1266 OXA-23 assessed as meropenem MIC at 4 ug/ml by broth microdilution method). Conditions: dose 4 µg/ml.
Assay type: functional
Compound O.O=C(NC1CCNCC1)[C@@H]1CC[C@@H]2CN1C(=O)N2OS(=O)(=O)O [RELEBACTAM] has an MIC greater than 16 µg/mL.

These compounds were tested on Escherichia coli (assay: Synergistic antibacterial activity against Escherichia coli DH10B assessed as cefepime MIC at 4 ug/ml by broth microdilution method). Conditions: dose 4 µg/ml.
Assay type: functional
O.O=C(NC1CCNCC1)[C@@H]1CC[C@@H]2CN1C(=O)N2OS(=O)(=O)O [RELEBACTAM] showed an MIC of no more than 0.12 µg/mL.

Each compound was assayed on Acinetobacter baumannii (assay: Synergistic antibacterial activity against Acinetobacter baumannii PR448 producing OXA-23 assessed as cefepime MIC at 4 ug/ml by broth microdilution method). Conditions: dose 4 µg/ml.
Assay type: functional
O.O=C(NC1CCNCC1)[C@@H]1CC[C@@H]2CN1C(=O)N2OS(=O)(=O)O [RELEBACTAM] was tested, and the MIC was 16 µg/mL.

These compounds were tested on Klebsiella pneumoniae (assay: Synergistic antibacterial activity against Klebsiella pneumoniae NY BS producing OXA-232 assessed as meropenem MIC at 4 ug/ml by broth microdilution method). Conditions: dose 4 µg/ml.
Assay type: functional
For O.O=C(NC1CCNCC1)[C@@H]1CC[C@@H]2CN1C(=O)N2OS(=O)(=O)O [RELEBACTAM], the MIC was greater than 16 µg/mL.

The compounds below were run on Escherichia coli (assay: Synergistic antibacterial activity against Escherichia coli DH10B assessed as meropenem MIC at 4 ug/ml by broth microdilution method). Conditions: dose 4 µg/ml.
Assay type: functional
Work on O.O=C(NC1CCNCC1)[C@@H]1CC[C@@H]2CN1C(=O)N2OS(=O)(=O)O [RELEBACTAM] yielded an MIC of no more than 0.12 µg/mL.

Each compound was assayed on Klebsiella pneumoniae (assay: Synergistic antibacterial activity against Klebsiella pneumoniae 729/1679 producing KPC-3 assessed as meropenem MIC at 4 ug/ml by broth microdilution method). Conditions: dose 4 µg/ml.
Assay type: functional
Summary of the method: as §1
O.O=C(NC1CCNCC1)[C@@H]1CC[C@@H]2CN1C(=O)N2OS(=O)(=O)O [RELEBACTAM] showed an MIC of no more than 0.12 µg/mL.

The compounds below were run on Acinetobacter baumannii (assay: Synergistic antibacterial activity against Acinetobacter baumannii PR474 producing OXA-23/24/40 assessed as meropenem MIC at 4 ug/ml by broth microdilution method). Conditions: dose 4 µg/ml.
Assay type: functional
In the case of O.O=C(NC1CCNCC1)[C@@H]1CC[C@@H]2CN1C(=O)N2OS(=O)(=O)O [RELEBACTAM], the MIC is reported as greater than 16 µg/mL.

The compounds below were run on Escherichia coli (assay: Antibacterial activity against Escherichia coli DH10B transfected with pBC SK (-) KPC-3 by broth microdilution method). Conditions: not given.
Assay type: functional
O.O=C(NC1CCNCC1)[C@@H]1CC[C@@H]2CN1C(=O)N2OS(=O)(=O)O [RELEBACTAM] gave an MIC greater than 16 µg/mL.

The compounds below were run on Pseudomonas aeruginosa (assay: Synergistic antibacterial activity against Pseudomonas aeruginosa CL232 assessed as cefepime MIC at 4 ug/ml by broth microdilution method). Conditions: dose 4 µg/ml.
Assay type: functional
O.O=C(NC1CCNCC1)[C@@H]1CC[C@@H]2CN1C(=O)N2OS(=O)(=O)O [RELEBACTAM] was tested, and the MIC was 16 µg/mL.

Each compound was assayed on Acinetobacter baumannii (assay: Synergistic antibacterial activity against Acinetobacter baumannii PR359 producing OXA-23 assessed as meropenem MIC at 4 ug/ml by broth microdilution method). Conditions: dose 4 µg/ml.
Assay type: functional
O.O=C(NC1CCNCC1)[C@@H]1CC[C@@H]2CN1C(=O)N2OS(=O)(=O)O [RELEBACTAM] showed an MIC greater than 16 µg/mL.

What follows are compounds tested on Pseudomonas aeruginosa (assay: Antibacterial activity against Pseudomonas aeruginosa 839 by broth microdilution method). Conditions: not given.
Assay type: functional
O.O=C(NC1CCNCC1)[C@@H]1CC[C@@H]2CN1C(=O)N2OS(=O)(=O)O [RELEBACTAM] was tested, and the MIC was greater than 16 µg/mL.

The compounds below were run on Bacteria (assay: Inhibition of bacteria ADC-7 assessed as second order rate constant K2/K using nitrocefin as substrate). Conditions: not given.
O.O=C(NC1CCNCC1)[C@@H]1CC[C@@H]2CN1C(=O)N2OS(=O)(=O)O [RELEBACTAM] was tested, and the K was 7.8 10^3/M/s.

The compounds below were run on Acinetobacter baumannii (assay: Synergistic antibacterial activity against ADC deleted Acinetobacter baumannii transfected with pWH1266 producing OXA-24/40 assessed as cefepime MIC at 4 ug/ml by broth microdilution method). Conditions: dose 4 µg/ml.
Assay type: functional
O.O=C(NC1CCNCC1)[C@@H]1CC[C@@H]2CN1C(=O)N2OS(=O)(=O)O [RELEBACTAM] was tested, and the MIC was greater than 16 µg/mL.

Each compound was assayed on Klebsiella pneumoniae (assay: Synergistic antibacterial activity against Klebsiella pneumoniae NY BS producing OXA-232 assessed as cefepime MIC at 4 ug/ml by broth microdilution method). Conditions: dose 4 µg/ml.
Assay type: functional
O.O=C(NC1CCNCC1)[C@@H]1CC[C@@H]2CN1C(=O)N2OS(=O)(=O)O [RELEBACTAM] gave an MIC of 2 µg/mL.

The compounds below were run on Klebsiella pneumoniae (assay: Synergistic antibacterial activity against Klebsiella pneumoniae 1315/2198 producing KPC-3 assessed as cefepime MIC at 4 ug/ml by broth microdilution method). Conditions: dose 4 µg/ml.
Assay type: functional
Summary of the method: as §1
With O.O=C(NC1CCNCC1)[C@@H]1CC[C@@H]2CN1C(=O)N2OS(=O)(=O)O [RELEBACTAM] the MIC was 0.25 µg/mL.
